Values after ≈ are worked out from the molar mass of the structure shown.
Experiments:
[1] = target: T1, Glucose-dependent insulinotropic receptor (Homo sapiens, UniProt Q8TDV5); test: Agonist activity at human GPR119 expressed in Flp-In-T-Rex-HEK293 cells assessed as increase in intracellular cAMP level after 30 mins by HTRF assay; type: functional, cell-based
T1 sequence (Q8TDV5 whole entry): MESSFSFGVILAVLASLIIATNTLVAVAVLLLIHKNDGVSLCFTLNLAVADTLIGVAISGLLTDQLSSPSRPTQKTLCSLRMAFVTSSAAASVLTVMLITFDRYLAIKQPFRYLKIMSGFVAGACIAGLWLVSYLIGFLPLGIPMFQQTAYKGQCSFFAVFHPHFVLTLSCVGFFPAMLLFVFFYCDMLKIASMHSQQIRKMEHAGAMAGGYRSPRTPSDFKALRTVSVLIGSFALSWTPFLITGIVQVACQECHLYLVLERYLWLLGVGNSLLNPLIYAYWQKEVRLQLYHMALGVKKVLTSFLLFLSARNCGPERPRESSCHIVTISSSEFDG
Procedure, shortened: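 Flp-In-T-Rex-HEK293 cells overexpressing human GPR119, tetracycline-induced 24 h, plated at 5000 cells/well in D-MEM with 1 mM IBMX and 0.01% BSA, then exposed to compound 30 min at 37 °C. cAMP read with HiRange HTRF kit. Basal cAMP subtracted from stimulated level; EC50 taken as concentration giving 50% of maximal response, fitted from dose-response curves.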

[2] = Aqueous solubility of the compound in pH 6.8 phosphate buffer after 24 hrs by HPLC analysis; type: physicochemical
Procedure, shortened: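 Excess solid shaken in pH 6.8 phosphate buffer at 25 °C for 24 h. Suspension centrifuged at 3000 and 11000 rpm, 10 min each. Supernatant diluted in 50% aqueous acetonitrile and quantified by reversed-phase HPLC (0.1% phosphoric acid/acetonitrile, column 40 °C, UV 210 nm).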

[3] = Solubility of the compound in fasted state simulated intestinal fluid incubated for 2 hrs in shaker and subsequently incubated at 37 degC for 22 hrs in water bath by HPLC analysis; type: physicochemical
Procedure, shortened: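 FaSSIF (pH 6.5) with excess compound shaken at 25 °C for 2 h, then held at 37 °C for 22 h. Centrifuged at 3000 and 11000 rpm, 10 min. Supernatant diluted with 50% aqueous acetonitrile or acetonitrile/methanol 1:1. Concentration by reversed-phase HPLC: 0.1% phosphoric acid/acetonitrile, column 40 °C, UV 210 nm.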

[4] = target: Cytochrome P450 2C9 (Homo sapiens, UniProt P11712); test: Inhibition of CYP2C9 in human liver microsomes; type: ADME
Chain of Cytochrome P450 2C9 (P11712 whole entry): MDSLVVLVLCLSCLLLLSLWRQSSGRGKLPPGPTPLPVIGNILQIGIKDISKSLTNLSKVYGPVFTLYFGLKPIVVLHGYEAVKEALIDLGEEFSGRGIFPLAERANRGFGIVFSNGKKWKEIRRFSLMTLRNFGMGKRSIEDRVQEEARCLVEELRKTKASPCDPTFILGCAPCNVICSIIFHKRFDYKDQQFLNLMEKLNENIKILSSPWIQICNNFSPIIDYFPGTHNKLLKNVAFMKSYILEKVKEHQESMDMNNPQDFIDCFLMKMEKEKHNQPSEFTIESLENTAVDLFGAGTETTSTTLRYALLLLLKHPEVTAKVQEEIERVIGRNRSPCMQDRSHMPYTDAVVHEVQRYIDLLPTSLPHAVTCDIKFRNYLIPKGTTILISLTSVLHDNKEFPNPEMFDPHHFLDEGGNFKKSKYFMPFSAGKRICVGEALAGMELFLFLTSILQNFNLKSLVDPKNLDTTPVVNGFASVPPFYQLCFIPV

[5] = target: Cytochrome P450 2C19 (Homo sapiens, UniProt P33261); test: Inhibition of CYP2C19 in human liver microsomes; type: ADME
Chain of Cytochrome P450 2C19 (P33261 whole entry): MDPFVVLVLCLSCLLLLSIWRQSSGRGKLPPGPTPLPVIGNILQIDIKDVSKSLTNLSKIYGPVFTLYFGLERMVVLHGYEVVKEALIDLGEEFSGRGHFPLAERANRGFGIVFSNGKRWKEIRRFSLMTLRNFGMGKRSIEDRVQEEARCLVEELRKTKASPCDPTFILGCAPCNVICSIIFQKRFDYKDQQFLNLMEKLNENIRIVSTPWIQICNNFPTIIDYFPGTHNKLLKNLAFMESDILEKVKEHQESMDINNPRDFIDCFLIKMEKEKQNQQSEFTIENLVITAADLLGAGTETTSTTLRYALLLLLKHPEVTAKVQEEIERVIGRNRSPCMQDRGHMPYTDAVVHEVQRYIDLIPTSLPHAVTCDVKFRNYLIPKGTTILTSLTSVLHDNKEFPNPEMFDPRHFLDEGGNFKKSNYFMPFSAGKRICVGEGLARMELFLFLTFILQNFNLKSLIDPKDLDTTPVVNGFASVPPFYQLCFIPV

[6] = target: T2, Cytochrome P450 1A2 (Homo sapiens, UniProt P05177); test: Inhibition of CYP1A2 in human liver microsomes; type: ADME
T2 sequence (P05177 whole entry): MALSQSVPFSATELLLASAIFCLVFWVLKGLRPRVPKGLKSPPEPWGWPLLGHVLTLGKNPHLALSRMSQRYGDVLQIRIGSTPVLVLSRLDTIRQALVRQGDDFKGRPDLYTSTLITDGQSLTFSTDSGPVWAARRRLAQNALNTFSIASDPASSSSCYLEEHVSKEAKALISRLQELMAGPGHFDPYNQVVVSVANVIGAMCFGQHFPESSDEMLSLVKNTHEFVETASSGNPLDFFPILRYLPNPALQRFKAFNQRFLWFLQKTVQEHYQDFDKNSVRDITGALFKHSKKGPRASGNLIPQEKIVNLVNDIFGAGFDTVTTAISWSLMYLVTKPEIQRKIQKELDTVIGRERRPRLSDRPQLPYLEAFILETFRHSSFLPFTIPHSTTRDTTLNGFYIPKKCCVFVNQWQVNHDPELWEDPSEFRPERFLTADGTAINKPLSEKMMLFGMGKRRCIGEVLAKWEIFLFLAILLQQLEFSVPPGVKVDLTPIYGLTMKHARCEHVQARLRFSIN

[7] = target: Cytochrome P450 2D6 (Homo sapiens, UniProt P10635); test: Inhibition of CYP2D6 in human liver microsomes; type: ADME
Chain of Cytochrome P450 2D6 (P10635 whole entry): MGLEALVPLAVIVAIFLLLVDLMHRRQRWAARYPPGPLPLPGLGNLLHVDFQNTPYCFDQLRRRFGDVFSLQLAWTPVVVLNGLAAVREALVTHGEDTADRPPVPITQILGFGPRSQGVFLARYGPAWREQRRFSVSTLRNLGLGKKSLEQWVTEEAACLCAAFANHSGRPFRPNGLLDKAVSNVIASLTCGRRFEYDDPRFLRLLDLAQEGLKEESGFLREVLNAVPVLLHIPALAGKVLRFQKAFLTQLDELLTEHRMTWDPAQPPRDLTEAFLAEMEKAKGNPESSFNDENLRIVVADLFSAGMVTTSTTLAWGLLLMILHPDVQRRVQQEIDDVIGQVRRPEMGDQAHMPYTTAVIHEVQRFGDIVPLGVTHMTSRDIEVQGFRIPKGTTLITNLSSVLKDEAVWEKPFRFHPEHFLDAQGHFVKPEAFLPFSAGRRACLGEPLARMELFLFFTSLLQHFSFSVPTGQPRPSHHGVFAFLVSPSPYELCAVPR

[8] = target: Cytochrome P450 3A4 (Homo sapiens, UniProt P08684); test: Inhibition of CYP3A4 in human liver microsomes; type: ADME
Chain of Cytochrome P450 3A4 (P08684 whole entry): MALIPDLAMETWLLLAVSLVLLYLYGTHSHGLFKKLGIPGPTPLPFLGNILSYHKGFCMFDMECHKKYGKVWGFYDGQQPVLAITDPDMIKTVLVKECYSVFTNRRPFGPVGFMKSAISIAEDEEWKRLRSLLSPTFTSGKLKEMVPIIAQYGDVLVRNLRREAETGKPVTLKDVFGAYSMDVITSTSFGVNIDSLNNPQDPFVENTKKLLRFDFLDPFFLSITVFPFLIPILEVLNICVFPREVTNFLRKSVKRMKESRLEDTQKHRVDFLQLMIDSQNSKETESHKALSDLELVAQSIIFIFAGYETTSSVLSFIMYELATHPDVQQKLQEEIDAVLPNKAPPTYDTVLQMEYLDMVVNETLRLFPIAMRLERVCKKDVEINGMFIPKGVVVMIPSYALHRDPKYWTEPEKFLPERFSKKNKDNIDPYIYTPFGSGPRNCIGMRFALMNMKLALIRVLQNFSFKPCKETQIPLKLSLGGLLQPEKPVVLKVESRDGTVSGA

[9] = Clearance in Sprague-Dawley rat plasma at 3 mg/kg, iv or 10 mg/kg, po by liquid chromatography-tandem mass spectrometry analysis; type: ADME, organism-based
Procedure, shortened: (§1)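 Fasted male SD rats given a single dose, iv 3 mg/kg in 20% 2-hydroxypropyl-β-cyclodextrin or po 10 mg/kg in 0.5% methylcellulose with 0.1% Tween80. Tail-vein blood taken at time points and spun to plasma. Analyte quantified by LC-MS/MS; parameters from non-compartmental analysis.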

[10] = Volume of distribution at steady state in Sprague-Dawley rat plasma at 3 mg/kg, iv by liquid chromatography-tandem mass spectrometry analysis; type: ADME, organism-based; conditions: read-out: Vdss; procedure, shortened: as §1
[11] = Half life in Sprague-Dawley rat plasma at 3 mg/kg, iv by liquid chromatography-tandem mass spectrometry analysis; type: ADME, organism-based; procedure, shortened: as §1
[12] = AUC (0 to t) in Sprague-Dawley rat plasma at 10 mg/kg, po by liquid chromatography-tandem mass spectrometry analysis; type: ADME, organism-based; procedure, shortened: as §1
[13] = Oral bioavailability in Sprague-Dawley rat plasma at 10 mg/kg by liquid chromatography-tandem mass spectrometry analysis; type: ADME, organism-based; procedure, shortened: as §1
[14] = system: Rattus norvegicus; test: Antidiabetic activity in Zucker diabetic rat assessed as reduction in plasma glucose AUC (0 to 2 hrs) at 10 mg/kg, po pretreated for 30 mins followed by glucose challenge by oGTT assay relative to control; type: functional; design: scale not given: the % may be the effect or the level left
Procedure, shortened: (§2)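 Male Zucker diabetic fatty and lean rats, 9 weeks old, fasted overnight. Dosed orally in 20 w/v% HP-β-CD; 30 min later given oral glucose at 2 g/kg. Tail-vein plasma glucose followed over 2 h by glucose assay kit. Glucose excursion expressed as ΔAUC 0–2 h versus vehicle; mean ± SE, Welch's t-test.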

[15] = system: Rattus norvegicus; test: Antidiabetic activity in Zucker diabetic rat assessed as reduction in plasma glucose AUC (0 to 2 hrs) at 30 mg/kg, po pretreated for 30 mins followed by glucose challenge by oGTT assay relative to control; type: functional; design: scale not given: the % may be the effect or the level left; procedure, shortened: as §2

Compound | EC50 [1] [nM] | solubility at 24 h [2] [µg/mL] | solubility at 24 h [3] [µg/mL] | also measured
CCc1cnc(N2CCC3(CC2)CC(CCCOc2ccc(S(C)(=O)=O)cc2F)C3)nc1 | 225 | – | – | –
CC(C)(C)OC(=O)N1CCC2(CCC(CCCOc3ccc(S(C)(=O)=O)cc3)CC2)CC1 | 2590 | – | – | –
CC(C)OC(=O)N1CCC2(CC1)CC(CCCOc1ccc(C(=O)N(C)C3CC3)c(F)c1)C2 | 67 | – | – | –
Cc1ccc(N2CCC3(CC2)CC(CCCOc2ccc(S(C)(=O)=O)cc2)C3)nc1 | 348 | – | – | –
CC(C)OC(=O)N1CCC2(CC1)CC(CCCOc1ccc(S(C)(=O)=O)cc1)C2 | 70 | 0.17 (≈ 0.401 µM) | 7.09 (≈ 16.7 µM) | –
CCc1cnc(N2CCC3(CC2)CC(CCCOc2ccc(S(C)(=O)=O)c(F)c2)C3)nc1 | 123 | – | – | –
CC(C)(C)OC(=O)N1CCC2(CC1)CC2CCOc1ccc(S(C)(=O)=O)cc1 (stereo unspecified) | 2390 | – | – | –
CC(C)OC(=O)N1CCC2(CC1)CC(CCCOc1ccc(C(=O)N3CC(O)C3)c(F)c1)C2 | 40 | 1.89 (≈ 4.09 µM) | – | IC50 ([4]; read-out: IC50): < 10 µM; IC50 ([5]; read-out: IC50): < 10 µM
CC(C)(C)OC(=O)N1CCC2(CC1)CC2CCCOc1ccc(S(C)(=O)=O)cc1 (stereo unspecified) | 830 | – | – | –
CC(C)OC(=O)N1CCC2(CC1)CC(CCCOc1ccc(C(=O)NC3CC3)nc1)C2 | 47 | 2.11 (≈ 4.91 µM) | – | –
CC(C)OC(=O)N1CCC2(CC1)CC(CCCOc1ccc(C(=O)NCC(N)=O)c(F)c1)C2 | 48 | 1.77 (≈ 3.82 µM) | 18.4 (≈ 39.7 µM) | IC50 [6]: Not Active; IC50 [4]: Not Active; IC50 [5]: Not Active; IC50 [7]: Not Active; IC50 [8]: Not Active; clearance [9]: 15.5 mL/min/kg; Vd [10]: 1.01 L/kg; half-life [11]: 50.5 min; AUC(0-t) [12]: 9510 ng·h/mL; bioavailability [13]: 88.6%; Activity [14]: 34%; Activity [15]: 40.2%
CC(C)(C)OC(=O)N1CCC2(CCC(CCOc3ccc(S(C)(=O)=O)cc3)CC2)CC1 | 55 | – | – | –
CC(C)(C)OC(=O)N1CCC2(CC1)CC(CCOc1ccc(S(C)(=O)=O)cc1)C2 | 183 | – | – | –
CC(C)OC(=O)N1CCC2(CC1)CC(CCCOc1ccc(C(N)=O)c(F)c1)C2 | 52 | – | – | –
CC(C)OC(=O)N1CCC2(CC1)CC(CCCOc1ccc(C(=O)NC3CC3)cn1)C2 | 63 | 2.24 (≈ 5.21 µM) | – | –
CC(C)(C)OC(=O)N1CCC2(CC1)CC(CCCCOc1ccc(S(C)(=O)=O)cc1)C2 | 154 | – | – | –

Stronger by EC50 [1], values ahead:

EC50 [1] [nM] | solubility at 24 h [2] [µg/mL] | solubility at 24 h [3] [µg/mL] | Compound | also measured
18 | < 0.16 | 2.52 (≈ 5.71 µM) | CC(C)OC(=O)N1CCC2(CC1)CC(CCCOc1ccc(S(C)(=O)=O)c(F)c1)C2 | –
9 | – | – | CC(C)(C)OC(=O)N1CCC2(CC1)CC(CCCOc1ccc(S(C)(=O)=O)c(F)c1)C2 | –
31 | – | – | CC(C)(C)COC(=O)N1CCC2(CC1)CC(CCCOc1ccc(S(C)(=O)=O)c(F)c1)C2 | –
13 | < 0.15 | 1.27 (≈ 2.8 µM) | CC1(OC(=O)N2CCC3(CC2)CC(CCCOc2ccc(S(C)(=O)=O)c(F)c2)C3)CC1 | –
25 | – | – | CC(C)(C)OC(=O)N1CCC2(CC1)CC(CCCOc1ccc(S(C)(=O)=O)cc1F)C2 | –
34 | 3.43 (≈ 7.68 µM) | – | CC(C)OC(=O)N1CCC2(CC1)CC(CCCOc1ccc(C(=O)N3CCC3)c(F)c1)C2 | IC50 ([4]; read-out: IC50): < 10 µM; IC50 ([5]; read-out: IC50): < 10 µM
14 | < 0.13 | 3.48 (≈ 7.95 µM) | CC(C)(C)OC(=O)N1CCC2(CC1)CC(CCCOc1ccc(S(C)(=O)=O)cc1)C2 | –
35 | < 0.13 | 2.51 (≈ 5.61 µM) | CC(C)c1noc(N2CCC3(CC2)CC(CCCOc2ccc(S(C)(=O)=O)cc2)C3)n1 | –
29 | 3.85 (≈ 8.36 µM) | 92.4 (≈ 201 µM) | CC(C)OC(=O)N1CCC2(CC1)CC(CCCOc1ccc(C(=O)N3CCCC3)c(F)c1)C2 | IC50 ([6]; read-out: IC50): < 10 µM; IC50 ([4]; read-out: IC50): < 10 µM; IC50 ([5]; read-out: IC50): < 10 µM
8 | 0.21 (≈ 0.47 µM) | 8.58 (≈ 19.2 µM) | CC(C)OC(=O)N1CCC2(CC1)CC(CCCOc1ccc(C(=O)NC3CC3)c(F)c1)C2 | –
31 | < 0.12 | 0.64 (≈ 1.44 µM) | CCc1cnc(N2CCC3(CC2)CC(CCCOc2ccc(S(C)(=O)=O)cc2)C3)nc1 | –
23 | < 0.14 | 7.65 (≈ 16.4 µM) | CS(=O)(=O)c1ccc(OCCCC2CC3(CCN(C(=O)OC4CCCC4)CC3)C2)cc1F | –

Reference: ChEMBL document CHEMBL4219099, “Design, synthesis and biological evaluation of novel 7-azaspiro[3.5]nonane derivatives as GPR119 agonists” (Bioorg Med Chem, 2018)
